Compounds with a hit are over-represented: about 3.5% of the library has one in this group of screens.
RGS4 pot – RGS4 potentiation or activation | B-score at 10 µM | HEK293 M3R/inducible RGS4, carbachol calcium flux Fluo4; active compounds read low | actives 0.92% (n = 310,000);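 active means B-score of the integrated calcium signal more than 4 SD below the library mean, with starting fluorescence not abnormally high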;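 further: negative B-score means reduced calcium response which marks RGS4 activation or potentiation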
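Test system: HEK293 cells with stable M3R and inducible RGS4; also added: carbachol at ECmax as muscarinic agonist stimulus; schedule: dye loading 30 min 37 °C, buffer rest 30 min RT; technique: kinetic calcium fluorescence imaging with Fluo4-AM dye, 2 µM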
RGS4 block – human RGS4 inhibition; P49798; HEK293 M3R/RGS4 inducible, Fluo-4 calcium flux; active compounds read high; triggered by carbachol at its EC20; B-score at 10 µM; actives 0.45% (n = 310,000);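 active means B-score, a plate-corrected calcium signal, over three deviations above library mean, with baseline fluorescence within five deviations of library mean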;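 further: RGS4 expression induced by doxycycline in cells with stable M3 receptor; B-score is computed from the integrated fluorescence ratio over baseline after carbachol; higher B-score means a larger calcium signal and so more RGS4 inhibition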
Target sequence (P49798 whole entry, looked up): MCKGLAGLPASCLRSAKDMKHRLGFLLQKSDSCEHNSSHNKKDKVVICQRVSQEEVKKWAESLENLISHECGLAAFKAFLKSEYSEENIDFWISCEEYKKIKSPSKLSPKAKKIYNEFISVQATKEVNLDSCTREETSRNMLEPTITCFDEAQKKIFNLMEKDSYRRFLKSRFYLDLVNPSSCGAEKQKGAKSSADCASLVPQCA
MrgX1 PAM – allosterically activates human MrgX1 receptor signaling. Q96LB2. B-score at 10 µM. AID 588675. actives 0.63% (n = 310,000). MrgX1-HEK293, Fluo-4 calcium flux, FDSS; active compounds read high;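 active means plate-corrected calcium response at least 3 library SD above typical, normal starting fluorescence, not activating the receptor alone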;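 further: compound read alongside a low EC10 to EC30 dose of BAM8-22 agonist; peak minus trough fluorescence over baseline measured at the second addition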
Target sequence (Q96LB2 whole entry, looked up): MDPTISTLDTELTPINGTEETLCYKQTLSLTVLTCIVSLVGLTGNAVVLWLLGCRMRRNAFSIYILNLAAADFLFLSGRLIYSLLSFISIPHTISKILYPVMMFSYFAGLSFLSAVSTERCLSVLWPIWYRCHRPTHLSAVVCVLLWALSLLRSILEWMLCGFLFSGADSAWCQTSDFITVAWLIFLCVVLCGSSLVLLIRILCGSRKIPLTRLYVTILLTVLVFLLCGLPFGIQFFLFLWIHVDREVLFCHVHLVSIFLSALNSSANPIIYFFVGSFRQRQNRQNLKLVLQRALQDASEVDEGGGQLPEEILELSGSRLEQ
MrgX1 agonist – activates human MrgX1 receptor signaling; Q96LB2; MrgX1-HEK293 cells, Fluo-4 calcium fluorescence, agonist mode; active compounds read high; B-score at 10 µM; actives 0.44% (n = 310,000); AID 588627;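 active means calcium response B-score plate-corrected fluorescence ratio at least 3 library SD, with starting fluorescence B-score inside 5 SD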
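System: HEK293 cells stably expressing human MrgX1 receptor; Dosing: test compound in the initial addition of three; Schedule: overnight plating, then 30 min 37 °C plus 30 min room-temperature dye loading; Detection: kinetic calcium dye fluorescence, Fluo-4 NW; Controls: per-plate positive and negative controls for Z′ factor.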
MrgX1 antag – human MrgX1 receptor antagonism, primary screen; Q96LB2; MRGX1-HEK293 calcium flux, Fluo-4, BAM8-22 antagonism; active compounds read low; B-score at 10 µM; actives 1.3% (n = 310,000); AID 588676;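 active means calcium-response B-score plate-corrected more than 3 library SD below zero, starting fluorescence within 5 deviations, no agonist response on first addition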;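 further: peak minus trough fluorescence over baseline after final BAM8-22 challenge near maximal dose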
RGS4 activ val – confirmation of RGS4 activators; shares compounds with RGS4 pot; HEK293 M3R/RGS4 inducible, carbachol calcium flux Fluo4; inhibition, % at 10 µM; actives 89% (n = 1,100);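 active means inhibition above 3 SD of the buffer control wells, cut at about 41% in these data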;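 further: signal is the integrated peak-minus-minimum Fluo4 fluorescence over baseline ratio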
RGS4 act ctr – activity in cells without induced RGS4 expression | HEK293 M3R non-induced RGS4, Fluo4 calcium flux; after carbachol challenge at its EC90 | actives 82% (n = 1,100) | shares compounds with RGS4 pot | inhibition, % at 10 µM;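 active means inhibition exceeding 3 SD of buffer-only control wells, cut at about 26% in these data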;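 further: percent drop in integrated peak-minus-baseline over baseline Fluo4 ratio after carbachol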
Hits are given with their value; i = inactive; nt = not tested or not shown.

SMILES	RGS4 pot	RGS4 block	MrgX1 PAM	MrgX1 agonist	MrgX1 antag	RGS4 activ val	RGS4 act ctr
CCCc1nc2ccccc2c(C(=O)OCC(=O)N2CCc3ccccc32)c1CC	-8.6	i	i	i	i	84	84
CCCc1nc2ccccc2c(C(=O)OCC(=O)Nc2cccc(S(=O)(=O)N3CCOCC3)c2)c1CC	-8.9	i	i	i	i	92	92
Cc1ccc(O)c(C(=O)c2cnc(/N=C(\N)N(C)C)nc2)c1	-8.8	i	i	i	i	90	69
O=C(Cn1nnc(-c2ccc(CN3CCOCC3)cc2)n1)N1CCCc2ccccc21	i	i	i	i	i	nt	nt
COC(=O)C1=C(C)N(c2ccc(OC)cc2)C(C)=C(C(=O)OC)C1c1ccc(OC)cc1	-8.96	i	i	i	i	i	i
O=C(c1cc(COc2ccc(F)cc2Cl)on1)N1CCC(c2ccncc2)CC1	i	i	i	i	i	nt	nt
Cc1ccccc1CN1CCNC(=O)C1CC(=O)NCCN1CCCCC1=O (stereo not given)	i	i	i	i	i	nt	nt
COc1ccc(C2N(c3cc(Cl)ccc3OC)C(=O)C3CCCN32)cc1OC (stereo not given)	i	i	i	i	i	nt	nt
CCN1CCN(C(=O)C2CCN(Cc3nc(-c4cccc(Cl)c4)oc3C)CC2)CC1	i	i	i	i	i	nt	nt
CCSc1nnc(NC(=O)C(NC(=O)c2ccc(Cl)cc2)C(C)C)s1 (stereo not given)	-9.4	i	i	i	i	i	i
COc1ccc(-n2c(SCCC#N)nnc2-c2cc(Cl)ccc2OC)cc1Cl	i	i	i	i	i	nt	nt
Cc1ccc2c(c1)C1CC(C)(O2)N(c2cccc(C(=O)NC3CCN(Cc4ccccc4)CC3)c2)C(=O)N1 (stereo not given)	i	i	i	i	i	nt	nt
Oc1ccccc1Oc1ncc(Br)c(N2CCOCC2)n1	-11	i	i	i	i	92	64
OC(C#CCN1CCCC1)(c1ccccc1)c1cccnc1 (stereo not given)	-8.17	i	i	i	i	92.5	86.3
O=C(CNC(=O)c1cn2ccccc2n1)Nc1ccc(F)c(F)c1	i	i	i	i	i	nt	nt
C=C(C)Cn1c(SCC(=O)O)nnc1-c1ccccc1	i	i	i	i	i	nt	nt
Cc1c(C(=O)OC(C)CCN(C)C)oc2ccccc12 (stereo not given)	-11	i	i	i	i	93	82
S=c1[nH]nc(-c2ccc(Cl)cc2Cl)n1-c1ccccc1	i	i	i	i	i	nt	nt
Cc1cc(=O)n2c(n1)NC(Nc1cccc(C)c1C)=NC2c1ccccc1 (stereo not given)	i	i	i	i	i	nt	nt
CCCC1Oc2ccccc2C(=O)N(CC(=O)c2ccc3c(c2)OCCO3)C1=O (stereo not given)	-9.02	i	i	i	i	58.5	i
Cc1noc(NS(=O)(=O)c2ccc(NC(=O)c3ccc(N4C(=O)c5ccccc5C4=O)cc3)cc2)c1C	i	i	i	i	i	nt	nt
CC(=O)/C(=N/Nc1ccccc1[N+](=O)[O-])N1CCCc2ccccc21	-11	i	i	i	i	93	89
Cc1ccn(S(=O)(=O)c2ccc(C(C)(C)C)cc2)n1	-7.8	i	i	i	i	92	26
CS(=O)(=O)c1ccc2nc(NC(=O)c3ccc(Cn4cc(Br)cn4)o3)sc2c1	-8.8	i	i	i	i	63	i
O=C(CSc1ncn[nH]1)Nc1ccc(OCc2ccccc2)cc1	i	i	i	i	i	nt	nt
SMILES	RGS4 pot	RGS4 block	MrgX1 PAM	MrgX1 agonist	MrgX1 antag	RGS4 activ val	RGS4 act ctr
Cc1ccc(C(=O)COC(=O)CCC(=O)Nc2ccccc2Cl)cc1[N+](=O)[O-]	i	i	i	i	i	nt	nt
CN1/C(=C\C(=O)Nc2ccc(Cl)cc2)C(C)(C)c2ccccc21	-9.7	i	i	i	i	92	95
CCCC(C)NC(=O)COc1ccc(S(=O)(=O)c2ccc(OCC(=O)NC(C)CCC)cc2)cc1 (stereo not given)	i	i	i	i	i	nt	nt
O=C(NCCc1ccccc1)C(c1cccs1)N(C(=O)CCl)c1ccc(Cl)cc1 (stereo not given)	-8.1	i	i	i	i	50	i
CCOc1cc2sc(N3CCC(C(=O)NCCCN4CCCC4=O)CC3)nc2cc1Br	-9.38	i	i	i	i	48.5	83.8
CN(CC(=O)Nc1ncn[nH]1)S(=O)(=O)c1ccc(Cl)cc1	i	i	i	i	i	nt	nt
CN(Cc1ccc(F)cc1)C(=O)C(c1ccccc1)c1ccccc1	-9.1	i	i	i	i	82	84
CCN(CC)C(=O)C1CCC(CNS(=O)(=O)c2cccc3nsnc23)CC1 (stereo not given)	i	i	i	i	i	nt	nt
CC(=O)c1ccc(N2CCN(CC(O)COC(c3ccccc3)c3ccccc3C)CC2)cc1 (stereo not given)	-11	i	i	i	i	94	83
Cc1ccc2cc(NC(=O)c3ccc(C(C)(C)C)cc3)ccc2n1	-8.2	i	i	i	i	84	81
S=c1[nH]nc(-c2cccc(Cl)c2)n1Cc1ccccc1	i	i	i	i	i	nt	nt
COc1ccccc1/C=C/CN1CCC(n2nccc2NC(=O)CCc2ccccc2)CC1	-8.2	i	i	i	i	61	84
Cc1ccc(-c2nc3ncccc3o2)cc1NC(=O)c1sc2ccccc2c1Cl	i	i	i	i	i	nt	nt
CCc1cc2c(=O)n(CCCOC)c(SCC(=O)Nc3oc(C)c4c(C)n[nH]c(=O)c34)nc2s1	i	i	i	i	i	nt	nt
CCCN1CCN(c2ncnc3scc(C4COc5ccccc5O4)c23)CC1 (stereo not given)	-12	i	i	i	i	92	62
COc1ccc2cc(/C=C/C(=O)c3ccco3)c(Cl)nc2c1	i	i	i	i	i	nt	nt
Cc1c(C(=O)OCCN2CCCCC2)oc2ccccc12	-11	i	i	i	i	94	91
CCOc1ccc2c(c1)sc(N)[n+]2Cc1cc(C)cc2cccnc12	-11	i	i	i	i	90	46
Cc1cccc(N2CCN(C(=O)NC(C)c3ccc(F)c(F)c3)CC2)c1C (stereo not given)	i	i	i	i	i	nt	nt
CC(C)c1ccc(OCc2ccc(C(=O)N3CCCC3)o2)cc1	-12	i	i	i	i	83	84
CN1CCN(C(=O)c2ccc(COc3ccc(C(C)(C)C)cc3)o2)CC1	-7.7	i	i	i	i	90	41
Cc1ccc(S(=O)(=O)n2c(C)nc3ccccc32)cc1	i	i	i	i	i	nt	nt
Cc1cc(N2CCCCCC2)nc2ccccc12	-10	i	i	i	i	92	48
Cc1cc2nc(SCCOC(=O)Nc3ccccc3)nc(C)c2cc1C	i	i	i	i	i	nt	nt
O=C(Nc1oc2ccc(Cl)cc2c(=O)c1-c1ccc(F)cc1)c1ccco1	i	i	i	i	i	nt	nt
Cc1cc(SCC(=O)c2ccccc2)n2nc(C)nc2n1	-9	i	i	i	i	i	i
O=C(CSc1ccc2ccccc2n1)N1CCC(c2noc3ccc(F)cc23)CC1	i	i	i	i	i	nt	nt
Cn1c(CSCc2ccccc2)n[nH]c1=S	i	i	i	i	i	nt	nt
Cc1ccc(OCC(=O)Nc2ccc(CN3CCCCC3)cc2)c(C)c1	-9.9	i	i	i	i	66	84
